Measured values published in ChEMBL document CHEMBL3822365, “Probing the Anticancer Action of Oridonin with Fluorescent Analogues: Visualizing Subcellular Localization to Mitochondria” (J Med Chem, 2016).
The source made the active and inactive calls. The rule behind the calls is not given here.

Tests used:
[1] = Cytotoxicity against human Bel7402 cells assessed as growth inhibition at 100 uM after 72 hrs by MTT assay; format: functional; settings: Bel-7402, 72 h, read-out: GI
In short: (§1)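 Bel-7402 cells exposed to compound for 72 h, then MTT read-out of percent growth inhibition at the single stated concentration. Values are the mean of three independent experiments.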

[2] = Cytotoxicity against human Bel7402 cells assessed as growth inhibition at 10 uM after 72 hrs by MTT assay; format: functional; settings: Bel-7402, 72 h, read-out: GI; in short: as §1
[3] = Cytotoxicity against human Bel7402 cells assessed as growth inhibition at 1 uM after 72 hrs by MTT assay; format: functional; settings: Bel-7402, 72 h, read-out: GI; in short: as §1
HepG2 [4] = experiment: Cytotoxicity against human HepG2 cells assessed as inhibition of cell proliferation after 72 hrs by MTT assay; format: functional, cell-based; settings: HepG2, 72 h
In short: (§2)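 Log-phase cells seeded at 5 × 10^4 cells/mL and exposed to compound for 72 h at 37 °C, 5% CO2. MTT (5 mg/mL) added for a further 4 h, formazan dissolved in DMSO, OD read at 490 nm. Negative reference 0.1% DMSO, positive reference paclitaxel. IC50 given as mean ± SD, n = 3.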

A549 [5] = experiment: Cytotoxicity against human A549 cells assessed as inhibition of cell proliferation after 72 hrs by MTT assay; format: functional, cell-based; settings: A549, 72 h; in short: as §2
HeLa = experiment: Cytotoxicity against human HeLa cells assessed as inhibition of cell proliferation after 72 hrs by MTT assay; format: functional, cell-based; in short: as §2
HepG2 [6] = experiment: Drug uptake in human HepG2 cells at 5 uM after 1 hr by inverted confocal microscopy; format: ADME, cell-based; settings: hepg2, 1 h
In short: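 HepG2 cells were incubated with probe at 5 μM for 1 h and then examined by fluorescence microscopy for intracellular staining.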

HepG2 [7] = experiment: Drug uptake in human HepG2 cells at 1 uM after 12 hrs by inverted confocal microscopy; format: ADME, cell-based; settings: hepg2, 12 h
In short: (§3)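 Live A549 or HepG2 cells were given 1 μM probe for 12 h and washed with media. Confocal imaging used ex 405/em 460 nm at 40× on an inverted microscope. Each experiment was repeated three times.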

[8] = Drug uptake in human A549 cell cytoplasm at 1 uM after 12 hrs by inverted confocal microscopy; format: ADME, cell-based; settings: a549, 12 h; in short: as §3
HepG2 [9] = experiment: Drug uptake in human HepG2 cells at 1 uM after 5 mins by inverted confocal microscopy; format: ADME, cell-based; settings: hepg2, 5 min
A549 [10] = experiment: Drug uptake in human A549 cells at 1 uM after 5 mins by inverted confocal microscopy; format: ADME, cell-based; settings: a549, 5 min
[11] = Drug uptake in mitochondria of human A549 cells at 1 uM after 1 hr by MitoTracker staining based confocal laser scanning microscopy; format: ADME; settings: a549, 1 h
In short: (§4)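 A549 cells were treated with 1 μM probe for 1, 3, 12 or 24 h and washed in PBS. They were then stained with MitoTracker Red CMXRos (200 nM, 0.5 h), washed in cold PBS, fixed with paraformaldehyde and imaged by confocal laser scanning microscopy. Mitochondrial overlap was quantified as Pearson's coefficient (Rr).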

[12] = Drug uptake in mitochondria of human A549 cells at 1 uM after 12 hrs by MitoTracker staining based confocal laser scanning microscopy; format: ADME; settings: a549, 12 h; in short: as §4
[13] = Drug uptake in mitochondria of human A549 cells at 1 uM after 24 hrs by MitoTracker staining based confocal laser scanning microscopy; format: ADME; settings: a549, 24 h; in short: as §4
A549 [14] = experiment: Dissipation of mitochondrial membrane potential in human A549 cells at 1 uM by JC-1 staining based confocal microscopy; format: functional, cell-based; settings: TDE = time-dependent effect
In short: (§5)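 A549 cells were exposed to 1 μM compound for 12 to 48 h. They were then loaded with JC-1 at 10 μg/mL for 30 min at 37 °C and washed in PBS for 5 min. Aggregate (red, ex 525/em 600 nm) and monomer (green, ex 490/em 535 nm) signals were read by microplate reader or confocal microscope. Value is the red:green ratio, 10000 cells per condition, mean ± SD of three independent experiments.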

A549 [15] = experiment: Dissipation of mitochondrial membrane potential in human A549 cells assessed as ratio of red to green fluorescence at 1 uM after 12 to 48 hrs by JC-1 staining based confocal microscopy; format: functional; in short: as §5
A549 [16] = experiment: Dissipation of mitochondrial membrane potential in human A549 cells assessed as ratio of red to green fluorescence at 1 uM after 48 hrs by JC-1 staining based confocal microscopy; format: functional; in short: as §5
A549 [17] = experiment: Drug uptake in human A549 cells at 1 uM preincubated with oridonin for 24 hrs followed by compound addition measured after 1 hr by confocal microscopy; format: ADME, cell-based; settings: a549, 1 h
A549 [18] = experiment: Drug uptake in human A549 cells at 1 uM preincubated with compound 25 for 24 hrs followed by compound addition measured after 1 hr by confocal microscopy; format: ADME, cell-based; settings: a549, 1 h
A549 [19] = experiment: Drug uptake in human A549 cells at 1 uM preincubated with compound 26 for 24 hrs followed by compound addition measured after 1 hr by confocal microscopy; format: ADME, cell-based; settings: a549, 1 h
[20] = Antiproliferative activity against human NCI-H929 cells assessed as reduction in cell viability after 24 to 72 hrs by MTT assay; format: functional, cell-based
HepG2 [21] = experiment: Drug uptake in human HepG2 cells at 50 to 100 uM after 1 hr by inverted confocal microscopy; format: ADME, cell-based; settings: hepg2, 1 h
In short: (§6)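 HepG2 cells incubated with probe for 1 h, then intracellular fluorescence imaged by fluorescence microscopy.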

HepG2 [22] = experiment: Drug uptake in human HepG2 cells at 20 uM after 1 hr by inverted confocal microscopy; format: ADME, cell-based; settings: hepg2, 1 h; in short: as §6
A549 [23] = experiment: Dissipation of mitochondrial membrane potential in human A549 cells at 20 uM after 1 to 48 hrs by […]; format: functional, cell-based
A549 [24] = experiment: Dissipation of mitochondrial membrane potential in human A549 cells at 10 uM after 36 hrs by JC-1 staining based confocal microscopy; format: functional, cell-based
In short: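 A549 cells were exposed to 10 μM compound for 36 h or left untreated. They were then loaded with 10 μg/mL JC-1 for 30 min at 37 °C and washed 5 min in PBS. The red-to-green fluorescence shift was viewed by confocal microscopy. Done in triplicate.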

A549 [25] = experiment: Induction of apoptosis in human A549 cells assessed as cytochrome c release from mitochondria to cytosol at 3 uM after 24 to 48 hrs by MitoTracker probe/DAPI staining based confocal laser scanning microscopy; format: functional, cell-based
In short: (§7)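 A549 cells exposed to compound for 24 or 48 h, then stained with MitoTracker Red for 30 min. Cells fixed in 4% formaldehyde, permeabilized with 0.2% Triton X-100 and blocked in 5% BSA for 1 h. Anti-cytochrome c primary antibody applied overnight at 4 °C, then Alexa Fluor 488 goat anti-rabbit for 2 h. DAPI nuclear counterstain, imaged by confocal microscopy.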

A549 [26] = experiment: Induction of apoptosis in human A549 cells assessed as cytochrome c release from mitochondria to cytosol at 5 uM after 24 to 48 hrs by MitoTracker probe/DAPI staining based confocal laser scanning microscopy; format: functional, cell-based; in short: as §7
K562 = experiment: Antiproliferative activity against human K562 cells; format: functional, cell-based

SMILES	inhibition of growth at 100 µM [1]	inhibition of growth at 10 µM [2]	inhibition of growth at 1 µM [3]	IC50 (HepG2 [4])	IC50 (A549 [5])	IC50 (HeLa)	also measured
C=C1C(=O)[C@]23[C@H](OC(=O)CCC(=O)OCCOC(=O)Cc4cc(=O)oc5cc(N(C)C)ccc45)[C@H]1CC[C@H]2[C@@]12CO[C@@]3(O)[C@@H](O)[C@@H]1C(C)(C)CC[C@@H]2O	93.3%	46.4%	1.1%	8.8 µM	11.2 µM	4.6 µM	Drug uptake (HepG2 [6]): Active; Drug uptake (HepG2 [7]): Active; Drug uptake [8]: Active
C=C1C(=O)[C@]23[C@H](OC(=O)CCCC(=O)OCCOCCOC(=O)c4cc5ccc(N(CC)CC)cc5oc4=O)[C@H]1CC[C@H]2[C@@]12CO[C@@]3(O)[C@@H](O)[C@@H]1C(C)(C)CC[C@@H]2O	94.6%	70.1%	1.4%	–	–	–	–
C=C1C(=O)[C@]23[C@H](OC(=O)CCCCCCC)[C@H]1CC[C@H]2[C@@]12CO[C@@]3(O)[C@@H](O)[C@@H]1C(C)(C)CC[C@@H]2O	94.7%	92.7%	57.5%	–	–	–	–
C=C1C(=O)[C@]23[C@H](OC(=O)CCCC(=O)OCCCCOC(=O)c4cc5ccc(N(CC)CC)cc5oc4=O)[C@H]1CC[C@H]2[C@@]12CO[C@@]3(O)[C@@H](O)[C@@H]1C(C)(C)CC[C@@H]2O	93.8%	94%	88.6%	2.6 µM	5.1 µM	2 µM	Drug uptake (HepG2 [6]): Active; Drug uptake (HepG2 [9]): Active; Drug uptake (A549 [10]): Active; Drug uptake (HepG2 [7]): Active; Drug uptake [8]: Active; Drug uptake [11]: Active; Drug uptake [12]: Active; Drug uptake [13]: Not Active; Activity (A549 [14]): tde; Ratio (A549 [15]): 1.496; Ratio (A549 [16]): 0.312; Activity (A549 [17]): Not Active; Drug uptake (A549 [18]): Not Active; Drug uptake (A549 [19]): Active
C=C1C(=O)[C@]23[C@H](O)[C@H]1CC[C@H]2[C@]12CCCC(C)(C)[C@H]1[C@H](O)[C@@]3(O)OC2	–	–	–	–	–	–	IC50 [20]: 0.85 µM
CCN(CC)c1ccc2cc(C(=O)OCCO)c(=O)oc2c1	9.5%	3.7%	0.7%	–	–	–	Drug uptake (HepG2 [21]): Not Active
C=C1C(=O)[C@]23[C@H](OC(=O)CCCC(=O)OCCCOC(=O)c4cc5ccc(N(CC)CC)cc5oc4=O)[C@H]1CC[C@H]2[C@@]12CO[C@@]3(O)[C@@H](O)[C@@H]1C(C)(C)CC[C@@H]2O	94.6%	89.9%	2.7%	–	–	–	–
CCN(CC)c1ccc2cc(C(=O)OCCCCOC(=O)CCCC(=O)O[C@@H]3[C@H]4CC[C@H]5[C@@]67CO[C@@](O)([C@@H](O)[C@@H]6C(C)(C)CC[C@@H]7O)[C@@]35C(=O)[C@@H]4C)c(=O)oc2c1	37.2%	3.7%	1.8%	144 µM	78 µM	79.6 µM	Drug uptake (HepG2 [22]): Not Active; Activity (A549 [23]): inactive
C=C1C(=O)[C@]23[C@H](O)[C@H]1CC[C@H]2[C@@]12CO[C@]3(O)[C@@H](O)[C@@H]1C(C)(C)CC[C@@H]2O [ORIDONIN]	94.6%	94.8%	37.9%	15.2 µM	10.4 µM	17.8 µM	Activity (A549 [24]): Active; Activity (A549 [25]): Active; Activity (A549 [26]): Active
C=C1C(=O)[C@]23[C@H](OC(=O)CCC(=O)OCCOC(=O)c4cc5ccc(N(CC)CC)cc5oc4=O)[C@H]1CC[C@H]2[C@@]12CO[C@@]3(O)[C@@H](O)[C@@H]1C(C)(C)CC[C@@H]2O	94.4%	72.4%	11.5%	–	–	–	–
C=C1C(=O)[C@]23C[C@H]1CC[C@H]2[C@]1(COC3=O)[C@@H](OC(C)=O)CCC(C)(C)[C@H]1CO	–	–	–	–	–	–	IC50 (K562): 3.56 µM
C=C1C(=O)[C@]23[C@H](OC(=O)Cc4cc(=O)oc5cc(N(C)C)ccc45)[C@H]1CC[C@H]2[C@@]12CO[C@@]3(O)[C@@H](O)[C@@H]1C(C)(C)CC[C@@H]2O	92.4%	94.5%	13.6%	–	–	–	–
C[C@H]1C(=O)[C@]23[C@H](O)[C@H]1CC[C@H]2[C@@]12CO[C@@]3(O)[C@@H](O)[C@@H]1C(C)(C)CC[C@@H]2O	57.2%	4.2%	2.1%	70.6 µM	67 µM	52.7 µM	–
C=C1C(=O)[C@]23[C@H](OC(=O)CCCC(=O)OCCOC(=O)c4cc5ccc(N(CC)CC)cc5oc4=O)[C@H]1CC[C@H]2[C@@]12CO[C@@]3(O)[C@@H](O)[C@@H]1C(C)(C)CC[C@@H]2O	94.6%	85%	4.9%	–	–	–	–
